Most compounds without a hit are left out; they make up all but 1.3% or so of the library.
Tn6 DDE FP: inhibitors of Tn6 peptide binding to human fibrin DD(E); Fibrin DD(E) TRITC-Tn6 fluorescence polarization displacement; inhibition, % at 8.3 µM; 0.21% of 370,000 active; AID 720509;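 active = inhibition above a per-campaign cutoff: mean of compounds within control limits plus 3 SD, cut at about 15% in these data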;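 also: 0% = median of all compound wells on the plate and 100% = blocking peptide control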
Target sequence (P02675 whole entry, looked up): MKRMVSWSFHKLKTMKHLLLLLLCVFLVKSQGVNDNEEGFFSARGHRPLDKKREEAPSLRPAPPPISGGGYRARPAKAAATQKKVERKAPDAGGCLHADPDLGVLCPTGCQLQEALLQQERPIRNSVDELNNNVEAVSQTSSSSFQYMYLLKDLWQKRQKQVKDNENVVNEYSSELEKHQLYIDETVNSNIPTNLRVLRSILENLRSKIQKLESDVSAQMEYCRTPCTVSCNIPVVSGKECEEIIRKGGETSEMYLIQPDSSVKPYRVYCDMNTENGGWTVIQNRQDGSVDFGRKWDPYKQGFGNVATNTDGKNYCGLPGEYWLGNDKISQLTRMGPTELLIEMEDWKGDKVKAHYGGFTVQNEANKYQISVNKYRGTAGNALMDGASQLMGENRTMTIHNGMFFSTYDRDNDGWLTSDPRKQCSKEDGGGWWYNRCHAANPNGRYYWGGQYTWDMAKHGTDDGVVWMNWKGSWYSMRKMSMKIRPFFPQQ
Tn7 DDE FP: inhibitors of Tn7 peptide binding to human fibrin DD(E) | P02675 | inhibition, % at 8.3 µM | FP displacement of FITC-Tn7 peptide from fibrin DD(E); 0% = median of compound wells per plate | AID 720508 | 0.13% of 370,000 active;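 active = inhibition above the mean of compounds falling within the control limits plus 3 SD of them, cut at about 14% in these data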;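 also: 0% = plate median of compound wells and 100% = 10 µM Aha-Tn7 peptide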
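Measure: % inhibition scaled between sample-field median and high-control FP; Test system: human fibrin DD(E); Quantity: 2 µM final DD(E) protein; Doses: one dose, 8.3 µM nominal; Schedule: compound with protein 10 min, then 3 h after probe, room temperature; Detection: fluorescence polarization; Medium: Tris buffer with calcium and detergent, pH 7.8.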
HTRA1 inh: blocks human HTRA1 serine peptidase; Q92743; recombinant HTRA1, FP-rhodamine activity-based probe, fluorescence polarization; inhibition, % at 5.96 µM; 0.5% of 340,000 active; AID 504803; in the data active = inhibition above about 36%;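 also: 0% = enzyme with DMSO and 100% = wells lacking enzyme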
TCR-CD3 inh: human TCR-CD3 binding inhibition; TAMRA-labeled TCR probe fluorescence, biochemical; inhibition, % at 9.4 µM; 0.37% of 360,000 active; AID 651800;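 also: recombinant mutant TCR 2C K166C tagged with TAMRA read by polarization; 0% = receptor in buffer alone and 100% = receptor with positive control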
mABHD4 FP: inhibitors of mouse ABHD4. purified mABHD4, FP-Rh probe fluorescence polarization. inhibition, % at 8.92 µM. Q8VD66. AID 720543. 0.54% of 370,000 active;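 active = inhibition exceeding the mean over every tested compound plus 3 SD, cut at about 30% in these data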;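 also: 0% = plate median of compound wells and 100% = S159A mutant with DMSO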
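Assay system: mouse ABHD4 enzyme, wild type / Also added: fluorescent activity-based probe FP-Rh / Doses: single nominal dose of 8.92 µM, 0.89% DMSO final / Timing: 45 min compound pre-incubation plus 60 min probe step, 25 °C / Signal: FP readout, ex 525 nm / em 598 nm / Control set: S159A mutant/DMSO as 100%, compound-well median as 0%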
BSA TAMRA ctr: counter-screen for TCR-CD3 interaction inhibitors: BSA probe; TAMRA-labeled BSA probe fluorescence counterscreen; AID 652035; 10% of 1,200 active; inhibition, % at 9.4 µM; shares compounds with TCR-CD3 inh; in the data active = inhibition above about 23%;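 also: 0% = buffer low control and 100% = reference high control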
TCR-CD3 conf: TCR-CD3 interaction inhibition, confirmation | shares compounds with TCR-CD3 inh | TAMRA-labeled TCR probe fluorescence binding assay | inhibition, % at 9.4 µM | 48% of 1,200 active
DDE Tn7 confirm: confirmation of inhibitors of Tn7 binding to human fibrin DD(E); shares compounds with Tn7 DDE FP; FP displacement of TRITC-Tn7 peptide from DD(E); 0% set at plate's compound-well median; inhibition, % at 8.3 µM; 5% of 460 active;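 active = inhibition above the campaign cutoff, the mean of compounds within control limits plus 3 SD, cut at about 14% in these data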;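 also: 100% = median FP of high control wells holding Aha-Tn7 inhibitor peptide; displacers lower polarization since freed probe rises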
DDE Tn7 FP ctr: counter-screen hit for Tn7 peptide-fibrin DD(E) binding disruption. inhibition, % at 8.3 µM. 3% of 460 active. TRITC-Tn7 probe displacement, fluorescence polarization. shares compounds with Tn7 DDE FP;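 active = inhibition above the cutoff, the mean of compounds lying between the control bounds plus 3 SD of those compounds, cut at about 17% in these data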;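 also: 0% = median of compound sample wells and 100% = excess unlabeled Aha-Tn7 peptide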
DDE Tn6 FP ctr: DD(E)-Tn6 binding inhibition, counter-screen; shares compounds with Tn6 DDE FP; Fibrin DD(E), TRITC-Tn6 fluorescence polarization displacement; 0% = median of compound wells, not DMSO; inhibition, % at 8.3 µM; 2% of 680 active; AID 720621;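 active = inhibition above the mean of test compounds lying between the control limits plus 3 SD of those, cut at about 14% in these data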;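 also: 0% = median of compound wells and 100% = wells with Aha-Tn7 blocking peptide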
Tn6 DDE conf: confirmation of inhibitors of Tn6 binding to human fibrin DD(E); shares compounds with Tn6 DDE FP; FP displacement of TRITC-Tn6 peptide from DD(E); 0% = per-plate median of test wells; inhibition, % at 8.3 µM; 10% of 680 active; AID 720631;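 active = inhibition above the mean of compounds lying within the control limits plus 3 SD, cut at about 16% in these data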;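 also: 100% = high control wells holding a competing inhibitor peptide at 10 µM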
mABHD4 conf: confirmation of mouse ABHD4 inhibitors; purified mABHD4, FP-Rh probe fluorescence polarization; 55% of 1,800 active; AID 720658; inhibition, % at 8.92 µM; shares compounds with mABHD4 FP;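 active = mean inhibition across replicates above the hit cutoff set in the primary screen, cut at about 30% in these data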;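 also: 0% = wild-type ABHD4 with DMSO and 100% = catalytically dead S159A mutant with DMSO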
An asterisk follows results filed as active; / = no result given. Rule as the data show it, unless noted: active = inhibition above about 19%; inactive = the rest.

SMILES	Tn6 DDE FP	Tn7 DDE FP	HTRA1 inh	TCR-CD3 inh	mABHD4 FP	BSA TAMRA ctr	TCR-CD3 conf	DDE Tn7 confirm	DDE Tn7 FP ctr	mABHD4 conf	others
Oc1cc2c(cc1O)[C@H]1c3ccc(O)c(O)c3OC[C@@]1(O)C2	12	-3	24	128*	33*	65*	116*	/	/	12
Cc1cc(NN=Cc2ccccn2)nc2c(C)cccc12	2	1	/	-3	2	/	/	/	/	/
CCc1nc(-c2cc3ccc(C)cc3[nH]c2=O)no1	-2	-6	0	6	0	/	/	/	/	/
COc1cccc2[nH]c3ccccc3c(=O)c12	/	/	3	/	/	/	/	/	/	/
Cn1ccc2c(N3CCCCCCC3)cc3c(c21)C1CCC3O1 (stereo unspecified)	9	8	/	91*	40*	-3	-1	/	/	6
Cc1cc(C)c(S(=O)(=O)N2CCCC2=O)c(C)c1N(C)S(C)(=O)=O	2	2	1	4	5	/	/	/	/	/
Cc1cc2c(cc1S(=O)(=O)N1CCN(c3cccc(C)c3C)CC1)OCCN2C	131*	-1	-9	127*	129*	-1	2	/	/	78*	DDE Tn6 FP ctr=8;Tn6 DDE conf=67*
CC(C)OCCCNC(=S)N1CCC(C(=O)c2ccc(Cl)cc2)CC1	2	5	-3	2	-6	/	/	/	/	/
O=C(CNC(c1ccccc1)c1ccccc1)Nc1cc([N+](=O)[O-])ccc1Cl	-5	-9	0	-1	2	/	/	/	/	/
CCNS(=O)(=O)c1ccc(CCC(=O)Nc2ccc3c(c2)OCCO3)cc1	3	15*	-3	3	0	/	/	1	-6	/
CC(C)(C)OC(=O)C[C@@H]1C/C=C\C[C@@H](CC(=O)NCCO)C(=O)NCCOC1=O	1	1	4	-3	2	/	/	/	/	/
CCNC(=O)C1CCCN(C(=O)Cc2cccs2)CC1 (stereo unspecified)	18*	15*	/	6	1	/	/	2	-3	/	DDE Tn6 FP ctr=2;Tn6 DDE conf=-3
Nc1c(C(=O)NCC2CCCO2)sc2nc3c(c(-c4ccco4)c12)CC/C3=C\c1ccco1 (stereo unspecified)	-1	3	40*	39*	32*	-4	24*	/	/	29
O=C1c2cccc3c(O)ccc(c23)C(=O)N1c1ccc(Cl)cc1	14	40*	34	32*	57*	26*	21*	3	8	31*
O=C(NCCC1=CCCCC1)c1ccc(-n2cncn2)c([N+](=O)[O-])c1	162*	24*	2	9	6	/	/	2	5	/	DDE Tn6 FP ctr=2;Tn6 DDE conf=5
N#CC1=C2C=Cc3ccccc3N2CCCC1=O	5	16*	4	0	-14	/	/	2	0	/
O=C(N/N=C/c1ccncc1)c1cc([N+](=O)[O-])cc([N+](=O)[O-])c1O	-5	1	34	38*	32*	4	48*	/	/	36*
Cc1cccc(S(=O)Cc2ccc(C(=O)NC3CCN(Cc4ccccc4)CC3)o2)c1 (stereo unspecified)	0	1	0	-2	-3	/	/	/	/	/
[O-][n+]1c2ccccc2[n+]([O-])c2cc(O)ccc21	16*	-5	28	21*	31*	10	22*	/	/	35*

Bioassay records as filed in PubChem.
